Source: PubChem
A selection: hits, their analogues and other compounds. The true share with any hit is near 2.3%.
CRFR2-BP ag: agonists of human CRF-binding protein/CRF-R2 receptor complex; HEK293 CRF-R2/CRF-BP, calcium dye fluorescence (FLIPR); percent of saturating CRF peptide response; activation, % at 13.2 µM; 350,000 compounds, 0.46% hits; AID 588473;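 active means activation of at least 50%, plus an integration ratio under a set limit after plate pattern correction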
TPT1 inh: blocks Candida albicans tRNA 2'-phosphotransferase; recombinant caTPT1, FP RNA substrate dephosphorylation; inhibition, % at 5 µM; 300,000 compounds, 0.81% hits; AID 1962;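 active means inhibition above the mean of all tested compounds plus 3 SD, set per screening campaign, cut at about 24% in these data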
CRFBP-R2 block: CRF-BP/CRF-R2 complex antagonism; 350,000 compounds, 0.59% hits; AID 588475; inhibition, % at 11.8 µM; HEK293 CRF-R2/CRF-BP, CRF-induced calcium fluorescence;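 active means inhibition of the ligand-induced calcium signal above about 50% at the single tested concentration, limit read from the data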
HNF4A DNA FP: change in binding of human HNF4 alpha to DNA | AID 1224865 | activity change, % at 10 µM | 360,000 compounds, 0.3% hits | HNF4a-FITC DNA binding, fluorescence polarization, 1 h | P41235; in the data active means activity change above about 30%, passing the limit was not always enough
Target sequence (P41235 whole entry, looked up): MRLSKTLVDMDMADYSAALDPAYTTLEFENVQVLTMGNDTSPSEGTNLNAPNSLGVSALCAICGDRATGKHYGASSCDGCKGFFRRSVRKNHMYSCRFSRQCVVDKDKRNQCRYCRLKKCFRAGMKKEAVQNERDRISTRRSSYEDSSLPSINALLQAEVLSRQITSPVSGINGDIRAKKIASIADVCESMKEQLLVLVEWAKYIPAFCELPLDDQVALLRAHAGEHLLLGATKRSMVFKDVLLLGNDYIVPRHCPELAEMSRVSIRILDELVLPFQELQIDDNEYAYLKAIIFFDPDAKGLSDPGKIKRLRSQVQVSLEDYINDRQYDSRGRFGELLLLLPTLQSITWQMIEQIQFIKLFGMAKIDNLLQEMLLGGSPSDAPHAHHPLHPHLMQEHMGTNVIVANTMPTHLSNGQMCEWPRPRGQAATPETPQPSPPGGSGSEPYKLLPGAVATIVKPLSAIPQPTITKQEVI
CSN inh: CSN deneddylation inhibition. AID 651999. 360,000 compounds, 0.38% hits. Purified CSN, SCF-Nedd8-OG deneddylation, fluorescence polarization. inhibition, % at 12.5 µM. Q92905;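 active means pattern-corrected inhibition above about 35%, with an unprinted fluorescence ratio check between 0.5 and 1.5, limit read from the data, passing the limit was not always enough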
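assay system = purified human Csn5 enzyme expressed in HEK293T cells | amount = 0.24 nM enzyme | buffer or medium = Tris/NaCl/DTT buffer, pH 7.5 | reagent = 10 nM SCFSkp2-Nedd8OG | compound = one concentration, 12.5 µM, 0.25% DMSO | times = 90 min reaction at room temperature | signal = FP | read-out basis = % inhibition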
Rpn11 block: blocks the human proteasome subunit Rpn11; human 26S proteasome, Ub4-pepOG fluorescence polarization; 20S core pre-blocked with epoxomicin; calls only at 20 µM; 360,000 compounds, 0.59% hits;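 active means inhibition at 20 µM, scaled to each plate's controls, above about 33%, limit read from the data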
caTPT1 confirm: confirmation of Candida albicans TPT1 inhibitors; shares compounds with TPT1 inh; recombinant caTPT1, fluorescence polarization, RNase T1 coupled; inhibition, % at 5 µM; 2,400 compounds, 74% hits; AID 2149;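 active means inhibition above the primary screen limit, the mean inhibition of all tested compounds plus 3 SD, cut at about 25% in these data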
RNase T1 counter: blocks Aspergillus oryzae RNase T1, a TPT1 counter-screen; RNase T1 cleavage, fluorescence polarization, 1536-well; 2,400 compounds, 83% hits; shares compounds with TPT1 inh; inhibition, % at 5 µM;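 active means inhibition above the solvent-only control well mean plus 3 SD, limit set per screening run, cut at about 23% in these data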;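 further: inhibitors block cleavage so intact labeled substrate keeps polarization high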
Target sequence (P00651 whole entry, looked up): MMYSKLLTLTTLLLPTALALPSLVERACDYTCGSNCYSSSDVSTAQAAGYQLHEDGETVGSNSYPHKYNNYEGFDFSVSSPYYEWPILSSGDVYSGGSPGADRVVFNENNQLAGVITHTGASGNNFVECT
Each line names hits and unclear results; the compound was inactive in the other large screens (follow-up assays come after a bar, where shown).

CCCS(=O)(=O)NC(=O)C1(C)CCCN(C(=O)c2ccc3snnc3c2)C1 (stereo unspecified)	none (no result: CRFR2-BP ag, TPT1 inh, CRFBP-R2 block)
CSc1ccc(C(=O)/C=C/c2ccc(N)cc2)cc1	none
O=C(Nc1cccc(S(=O)(=O)N2CCCCCC2)c1)c1ccc2ccccc2n1	none
COc1cccc(C(=O)COc2cccc(NC(=O)c3cccc([N+](=O)[O-])c3)c2)c1	none
COc1ccc2cc(C(=O)NCc3ccccc3)[nH]c2c1	none (no result: TPT1 inh)
Cc1ccc(OC(=O)c2ccc(Cl)c([N+](=O)[O-])c2)cn1	none
CCOc1cc(/C=N\Nc2ccc([N+](=O)[O-])cc2)ccc1OCC(=O)Nc1ccc(C)c(C)c1	TPT1 inh 45.9 (not shown: Rpn11 block) | caTPT1 confirm 30.4 | RNase T1 counter 35.0
COc1ccccc1N1CCN(C(=O)c2ccc3c(c2)NC(=O)C(CSCc2ccccc2C)N3)CC1 (stereo unspecified)	TPT1 inh 75.0 (no result: CRFR2-BP ag, CRFBP-R2 block, HNF4A DNA FP, CSN inh, Rpn11 block) | caTPT1 confirm inactive | RNase T1 counter 25.9
COc1ccccc1CC(=O)NC1CCCCCC1	none
Cc1csc(Nc2ccc(C(=O)O)cc2)n1	none
O=C(N/N=C/c1sc2ccccc2c1O)c1ccccc1	TPT1 inh 135 (not shown: Rpn11 block) | caTPT1 confirm 135 | RNase T1 counter 128
CCOC(=O)/C(C#N)=C\c1ccc(N2CCN(C/C=C/c3ccccc3)CC2)cc1	CRFR2-BP ag 54.6, TPT1 inh 46.2 (not shown: Rpn11 block) | caTPT1 confirm 81.6 | RNase T1 counter 91.8
Cc1cccc(C)c1N1CCN(c2cc(Cl)nc(N)n2)CC1	none
O=C1c2cnc3nc(SCc4ccccc4)nn3c2CC2c3ccccc3CCN12 (stereo unspecified)	none
O=C1CCCC(O)=C1N=Nc1ccc(Cl)c(Cl)c1	none
CCc1c(C)sc2nc3c(C(=O)N4CCOCC4)cc(C(=O)c4cc(F)ccc4O)cn3c(=O)c12	none
COc1ccc(C(=O)NC(=S)Nc2ccc(N3CCCC3)cc2)cc1	none
O=C(CSc1nc(-c2cccs2)cc(C(F)(F)F)n1)NCCCN1CCOCC1	none
Cc1ccc(NC(=S)NNc2ncc(C(F)(F)F)cc2Cl)c(C)c1	none
Cc1cc(C)c2sc(N(CCCN(C)C)C(=O)c3ccc(S(=O)(=O)N4CCCc5ccccc54)cc3)nc2c1	none
CC(=O)N1C(=O)C(=C2C=C(C)OC(C)=C2)c2ccccc21	TPT1 inh 27.4 (not shown: Rpn11 block) | caTPT1 confirm 72.1 | RNase T1 counter 54.9
CCOc1ccccc1C(=O)Nc1nccs1	TPT1 inh 26.8 | caTPT1 confirm inactive | RNase T1 counter inactive
CC1=Nc2ccccc2/C1=C/c1c(C)[nH]c2ccccc12	none (no result: TPT1 inh)
Cc1cccc(-n2ncc3c(NNC(=O)c4ccco4)ncnc32)c1	none
CCc1ccccc1C1=CC(=O)C[C@H](c2ccc(OC)cc2)C1	none (no result: TPT1 inh)
CCOC(=O)c1sc2cc([N+](=O)[O-])cc(SCC(C)C)c2c1N	TPT1 inh 31.7 (not shown: Rpn11 block) | caTPT1 confirm 35.4 | RNase T1 counter 46.4
CC1=CC(C)(C)NC(=S)N1c1ccc(C)cc1C	none
COC(=O)c1ccc(C23CC4(C2)[C@H](CN(Cc2cccnc2)[C@@H]4c2ccccc2)C3c2ccc(C(F)(F)F)cc2)cc1 (stereo partly specified)	none (no result: HNF4A DNA FP, CSN inh, Rpn11 block)
O=C1Nc2cc(C(=O)N3CCN(c4ccccc4F)CC3)ccc2NC1CSCc1ccccc1F (stereo unspecified)	TPT1 inh 134.4 (no result: CRFR2-BP ag, CRFBP-R2 block, HNF4A DNA FP, CSN inh, Rpn11 block) | caTPT1 confirm 91.0 | RNase T1 counter 98.7
COc1ccc2cc(C(=O)N/N=C/c3sc4ccccc4c3O)ccc2c1	CRFR2-BP ag 166, TPT1 inh 136 (not shown: Rpn11 block) | caTPT1 confirm 135 | RNase T1 counter 126
Cc1ccc(C)n1-c1cccc(C(=O)Nc2ccccc2)c1	TPT1 inh 38 | caTPT1 confirm 40 | RNase T1 counter 50
CN(C)c1ccc(/C=C/c2nc3ccccc3c(=O)[nH]2)cc1	TPT1 inh 64.3, HNF4A DNA FP 67.4 (not shown: Rpn11 block) | caTPT1 confirm 73.8 | RNase T1 counter 82.6
O=C(COc1ccc(Cl)cc1Cl)NN1C(=O)/C(=C\c2ccc(Cl)cc2)SC1=S	none
COc1ccccc1N1CCN(c2ccc3c(c2)S(=O)(=O)c2cccc(C(=O)NCC4CC4)c2C3=O)CC1	none (no result: TPT1 inh)
O=C(O)c1cccc(NC2=C(Cl)C(=O)c3ccccc3C2=O)c1	none (no result: TPT1 inh)
Cc1ccsc1C1CC(=O)OC2=C1C(=O)CC(C)(C)C2 (stereo unspecified)	TPT1 inh 109 (no result: CRFR2-BP ag, CRFBP-R2 block, HNF4A DNA FP, CSN inh, Rpn11 block) | caTPT1 confirm inactive | RNase T1 counter inactive
N#CC1=C(N)SC(N)=C(C#N)C1c1cccc(Oc2ccccc2)c1	TPT1 inh 111 (not shown: Rpn11 block) | caTPT1 confirm 54 | RNase T1 counter 69
COc1ccccc1-c1ccc(SCc2ccccc2)nn1	none
N#Cc1c(Sc2ncc(C(F)(F)F)cc2Cl)nsc1C/C=N\OCc1ccccc1Br	TPT1 inh 54.7 (not shown: Rpn11 block) | caTPT1 confirm 35.1 | RNase T1 counter 37.2
CC(NC(=O)CC1Nc2ccccc2NC1=O)c1ccccc1 (stereo unspecified)	TPT1 inh 29.8 | caTPT1 confirm 39.2 | RNase T1 counter 52.1
CCN(CC)c1ccc2cc(S(=O)(=O)c3ccc(Cl)cc3)c(=O)oc2c1	CRFR2-BP ag 118.1, TPT1 inh 85.6 | caTPT1 confirm 98.3 | RNase T1 counter 104.3
COc1ccc(C)cc1S(=O)(=O)N1CCN(C(=O)c2ncoc2-c2ccc(F)cc2)CC1	none
O=C(c1ccc(-c2ccc([N+](=O)[O-])cc2)o1)N1CCCC(C(F)(F)F)C1 (stereo unspecified)	TPT1 inh 24.8 | caTPT1 confirm inactive | RNase T1 counter inactive
CC(C)C(=O)NC(=S)/C=C1/N(C)c2ccccc2C1(C)C	TPT1 inh 28.0, HNF4A DNA FP 69.2, CSN inh 48.0 (not shown: Rpn11 block) | caTPT1 confirm inactive | RNase T1 counter 23.9
O=C(Nc1ccccc1C(F)(F)F)c1ccc2nccnc2c1	TPT1 inh 39 | caTPT1 confirm inactive | RNase T1 counter inactive
CN(C)c1ccc(/C=C/c2nc3ccccc3c(=O)n2CCO)cc1	TPT1 inh 79.9 (not shown: Rpn11 block) | caTPT1 confirm 84.5 | RNase T1 counter 95.5
O=C(COc1cccc(NC(=O)c2cccc([N+](=O)[O-])c2)c1)c1ccc(F)cc1	TPT1 inh 53.2 | caTPT1 confirm inactive | RNase T1 counter inactive
COc1ccc(OC)c(Nc2cc(C)nc3ccccc23)c1	none
O=c1c(/C=C(\O)c2ccccc2)nc2ccccc2n1-c1ccccc1	CRFR2-BP ag 156, TPT1 inh 119, HNF4A DNA FP 46 | caTPT1 confirm 86 | RNase T1 counter 95
